≈ marks a conversion by molar mass, not a printed value.
Experiments:
Bacteria = assay: Inhibition of bacterial beta-lactamase KPC-2 expressed in Escherichia coli BL21 (DE3) using nitrocefin as substrate at 1 uM by spectrophotometric analysis relative to control
How it was run: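 Purified recombinant KPC-2 tested against the chromogenic β-lactam nitrocefin at 1 µM inhibitor. Hydrolysis was followed as the rise in absorbance at 482 nm (ε482 = 17,400 M-1 cm-1). Activity is expressed as percent inhibition relative to an uninhibited control.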

[1] = Inhibition of bacterial beta-lactamase KPC-2 expressed in Escherichia coli BL21 (DE3) using nitrocefin as substrate assessed as inhibition constant by Cheng-Prusoff equation analysis; parameters: species or system Bacteria
Escherichia coli [2] = assay: Potentiation of cefotaxime induced antibacterial activity against Escherichia coli expressing CMY-4/TEM-1 assessed as cefotaxime MIC at 5 ug/ml incubated for 16 to 20 hrs by microdilution method; format: functional; conditions: dose 5 µg/ml, time 16-20 hrs
How it was run: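 Cefotaxime MIC re-measured with the boronic acid inhibitor held at a fixed 5 μg/mL, lowered from an earlier 50 μg/ml fixed-dose combination; MICs interpreted against CLSI susceptibility categories.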

Escherichia coli [3] = format: functional, BL21 (DE3); conditions: time 16-18 hrs
Escherichia coli [4] = assay: microbe, parasite or virus in culture; format: functional; conditions: BL21 (DE3), dose 5 µg/ml, time 16-20 hrs
Escherichia coli [5] = assay: microbe, parasite or virus in culture; format: functional; conditions: BL21 (DE3), dose 50 µg/ml, time 16-20 hrs
Escherichia coli [6] = assay: Antibacterial activity against Escherichia coli NCTC10418; format: functional
Escherichia coli [7] = assay: microbe, parasite or virus in culture; format: functional; conditions: BL21 (DE3), dose 5 µg/ml, time 16-20 hrs; remark: listed apart in the source
physchem = conditions: 0.1 M phosphate buffer, pH 4.3
[8] = Cytotoxicity against HEK293 cells assessed as cell viability at 5 to 50 ug/ml incubated for 24 hrs in presence of cefotaxime by MTT assay relative to control; conditions: human, at 5 to 50 µg/mL
[9] = Cytotoxicity against HEK293 cells assessed as cell viability at 5 to 50 ug/ml incubated for 24 hrs by MTT assay relative to control; conditions: human, at 5 to 50 µg/mL
Escherichia coli [10] = assay: microbe, parasite or virus in culture; format: functional; conditions: BL21 (DE3), dose 50 µg/ml, time 16-20 hrs; remark: listed apart in the source
[11] = Inhibition of class C […]beta-lactamase AmpC (unknown origin); parameters: species or system Bacteria

Row | SMILES | inhibition (Bacteria) [%] | Ki [1] [nM] | inhibition zone (IZ) (Escherichia coli [3]) [mm] | viability at 24 h [8] [%] | viability at 24 h [9] [%] | other results
1 | [N-]=[N+]=Nc1cccc(B(O)O)c1 | 34 | 450 | 31.3 | – | – | MIC (Escherichia coli [2]): 1 µg/mL; MIC (Escherichia coli [4]): ≤ 0.06 µg/mL; MIC (Escherichia coli [5]): ≤ 0.06 µg/mL; MIC (Escherichia coli [6]): > 64 µg/mL; MIC (Escherichia coli [7]): 0.25 µg/mL (≈ 1.53 µM); pKa at 100 µM (physchem): 8.27
2 | [N-]=[N+]=NCc1ccc(B(O)O)cc1 | – | 493 | – | > 80 | > 80 | –
3 | CCC1CC(=O)CCN1c1ccccc1B(O)O (centres undefined) | – | – | 18.7 | – | – | –
4 | OB(O)c1ccc(-c2ccccc2)cc1 [BIPHENYLBORONIC ACID] | – | – | 32.2 | – | – | –
5 | OB(O)c1cccc(Cn2cc(-c3ccccn3)nn2)c1 | 61 | – | 25.9 | – | – | –
6 | [N-]=[N+]=Nc1ccc(F)c(B(O)O)c1 | 37 | 570 | 25.3 | – | – | MIC (Escherichia coli [10]): 0.5 µg/mL (≈ 2.76 µM); MIC (Escherichia coli [4]): 1 µg/mL (≈ 5.53 µM); MIC (Escherichia coli [5]): 0.25 µg/mL (≈ 1.38 µM); MIC (Escherichia coli [6]): > 64 µg/mL; MIC (Escherichia coli [7]): 1 µg/mL (≈ 5.53 µM); pKa at 100 µM (physchem): 6.87
7 | OB(O)c1cccc(-n2cc(-c3ccccc3)nn2)c1 | 18 | – | 26.2 | – | – | –
8 | Cc1ccc(F)c(B(O)O)c1 | – | – | 29.6 | – | – | –
9 | Nc1cc(B(O)O)cc([N+](=O)[O-])c1 | – | – | 26.9 | – | – | –
10 | OB(O)c1ccc(Cn2cc(-c3cccnc3)nn2)cc1 | 59 | – | 23.7 | – | – | –
11 | O=[N+]([O-])c1cc(NCc2ccccc2)cc(B(O)O)c1 | – | – | 20.9 | – | – | –
12 | NCc1ccc(F)c(B(O)O)c1 | – | – | 19.9 | – | – | –
13 | OB(O)c1cccc(Cn2cc(C3CC3)nn2)c1 | 30 | 515 | 30.9 | – | – | –
14 | OB(O)c1cccc(Cn2cc(Cc3ccccc3)nn2)c1 | 48 | – | 23.6 | – | – | –
15 | O=C(Nc1cccc(B(O)O)c1)c1ccsc1 | 28 | 870 | 29 | > 80 | > 80 | MIC (Escherichia coli [10]): 2 µg/mL (≈ 8.09 µM); MIC (Escherichia coli [4]): 0.12 µg/mL (≈ 0.486 µM); MIC (Escherichia coli [5]): 0.12 µg/mL (≈ 0.486 µM); MIC (Escherichia coli [6]): > 64 µg/mL; MIC (Escherichia coli [7]): 4 µg/mL (≈ 16.2 µM)
16 | OB(O)c1ccc(Cn2cc(-c3ccsc3)nn2)cc1 | 53 | 219 | 27.6 | > 80 | > 80 | –
17 | O=S(=O)(NCB(O)O)c1ccc(-c2nnn[nH]2)cc1C(F)(F)F | – | – | – | – | – | Ki [11]: 0.05 nM
18 | OB(O)c1cccc(Cn2cc(-c3ccsc3)nn2)c1 | 92 | 32 | 32 | – | – | MIC (Escherichia coli [10]): ≤ 0.06 µg/mL; MIC (Escherichia coli [4]): ≤ 0.06 µg/mL; MIC (Escherichia coli [6]): > 64 µg/mL; MIC (Escherichia coli [7]): ≤ 0.06 µg/mL
19 | [N-]=[N+]=Nc1cc(F)c(F)c(B(O)O)c1 | – | 27200 | 16.8 | – | – | pKa at 100 µM (physchem): 6.04
20 | COc1ccc(-c2cn(Cc3cccc(B(O)O)c3)nn2)cc1 | 7 | 860 | 25.6 | > 80 | > 80 | –
21 | CC(C)(C)c1cn(-c2cccc(B(O)O)c2)nn1 | 14 | 660 | 32.7 | – | – | –
22 | [N-]=[N+]=NCc1ccc(F)c(B(O)O)c1 | 40 | 410 | 29 | – | – | MIC (Escherichia coli [10]): ≤ 0.06 µg/mL; MIC (Escherichia coli [4]): ≤ 0.06 µg/mL; MIC (Escherichia coli [5]): ≤ 0.06 µg/mL; MIC (Escherichia coli [6]): > 64 µg/mL; MIC (Escherichia coli [7]): 0.5 µg/mL (≈ 2.56 µM); pKa at 100 µM (physchem): 7.22
23 | O=C(Nc1cccc(B(O)O)c1)c1ccc2sccc2c1 | 10.2 | – | 26.1 | – | – | –
24 | CCOC(=O)c1cn(Cc2cccc(B(O)O)c2)nn1 | 7 | 900 | 31.8 | – | – | –
25 | O=C(Nc1cccc(B(O)O)c1)c1cc2ccccc2s1 | 8.6 | – | 28.4 | > 80 | > 80 | –
26 | COc1ccc(B(O)O)c(-n2cccn2)c1 | – | – | 21.7 | – | – | –

Row | SMILES | inhibition (Bacteria) [%] | Ki [1] [nM] | inhibition zone (IZ) (Escherichia coli [3]) [mm] | viability at 24 h [8] [%] | viability at 24 h [9] [%] | other results
27 | Nc1cc(F)c(F)c(B(O)O)c1 | – | – | 25.5 | – | – | –
28 | OB(O)c1cccc(-n2cc(C3CC3)nn2)c1 | 47 | 440 | 31.5 | > 80 | > 80 | –
29 | CC(C)(C)c1cn(Cc2cccc(B(O)O)c2)nn1 | 50 | 280 | 33.5 | – | – | MIC (Escherichia coli [10]): 0.5 µg/mL (≈ 1.93 µM); MIC (Escherichia coli [5]): 0.12 µg/mL (≈ 0.463 µM); MIC (Escherichia coli [6]): > 64 µg/mL
30 | OB(O)c1cccc(Cn2cc(-c3ccccc3)nn2)c1 | 69 | 166 | 29.6 | > 80 | > 80 | –
31 | OB(O)c1cccc(-n2cc(-c3ccsc3)nn2)c1 | 75 | 38 | 29.9 | > 80 | > 80 | MIC (Escherichia coli [10]): 0.25 µg/mL (≈ 0.922 µM); MIC (Escherichia coli [4]): 0.25 µg/mL (≈ 0.922 µM); MIC (Escherichia coli [5]): 0.12 µg/mL (≈ 0.443 µM); MIC (Escherichia coli [6]): > 64 µg/mL; MIC (Escherichia coli [7]): 1 µg/mL (≈ 3.69 µM); pKa at 100 µM (physchem): 8.31
32 | CCOC(=O)c1cn(-c2cccc(B(O)O)c2)nn1 | 25 | – | 30 | > 80 | > 80 | MIC (Escherichia coli [10]): 2 µg/mL (≈ 7.66 µM); MIC (Escherichia coli [5]): 1 µg/mL (≈ 3.83 µM); MIC (Escherichia coli [6]): > 64 µg/mL
33 | O=[N+]([O-])c1cc(B(O)O)c(F)cc1F | – | – | 29.3 | – | – | pKa at 100 µM (physchem): 5.98
34 | OB(O)c1cccc(Cn2cc(-c3cccs3)nn2)c1 | 85 | 67 | 33.7 | > 80 | > 80 | MIC (Escherichia coli [10]): ≤ 0.06 µg/mL; MIC (Escherichia coli [4]): ≤ 0.06 µg/mL; MIC (Escherichia coli [6]): > 64 µg/mL; MIC (Escherichia coli [7]): ≤ 0.06 µg/mL
35 | O=C(Nc1cccc(B(O)O)c1)c1ccccc1 | 40 | – | 25.2 | > 80 | > 80 | –
36 | OB(O)c1cccc(-c2ccccc2)c1 | – | – | 29.7 | – | – | –
37 | OB(O)c1ccc(Cn2cc(-c3cccs3)nn2)cc1 | 45 | 275 | 27.5 | – | – | –
38 | CCC(=O)Nc1cccc(B(O)O)c1 | 16 | – | 25.2 | > 80 | > 80 | –
39 | COc1ccc(-c2cn(-c3cccc(B(O)O)c3)nn2)cc1 | 5.9 | – | 30.1 | – | – | –
40 | O=C(O)c1cn(Cc2cccc(B(O)O)c2)nn1 | 10 | 1020 | 21.4 | > 80 | > 80 | MIC (Escherichia coli [10]): 2 µg/mL (≈ 8.1 µM); MIC (Escherichia coli [4]): 2 µg/mL (≈ 8.1 µM); MIC (Escherichia coli [5]): 0.12 µg/mL (≈ 0.486 µM); MIC (Escherichia coli [6]): > 64 µg/mL; MIC (Escherichia coli [7]): 4 µg/mL (≈ 16.2 µM)
41 | [N-]=[N+]=Nc1cc(B(O)O)c(F)cc1F | 0 | 7800 | 23.4 | > 80 | > 80 | MIC (Escherichia coli [10]): 16 µg/mL (≈ 80.4 µM); MIC (Escherichia coli [4]): ≤ 0.06 µg/mL; MIC (Escherichia coli [5]): 0.12 µg/mL (≈ 0.603 µM); MIC (Escherichia coli [6]): > 64 µg/mL; MIC (Escherichia coli [7]): 8 µg/mL (≈ 40.2 µM); pKa at 100 µM (physchem): 6.27
42 | O=C(Nc1cccc(B(O)O)c1)c1cccs1 | 2 | 2900 | 26 | > 80 | > 80 | –
43 | OB(O)c1cccc(-n2cc(-c3cccs3)nn2)c1 | 20 | 710 | 31.8 | > 80 | > 80 | –
44 | COc1ccc(-c2cn(Cc3ccc(B(O)O)cc3)nn2)cc1 | 59 | 227 | 22.6 | – | – | –
45 | O=C(O)c1cn(-c2cccc(B(O)O)c2)nn1 | 0.3 | – | 32.9 | > 80 | > 80 | –
46 | OB(O)c1ccc(Cn2cc(-c3ccccc3)nn2)cc1 | 55 | 323 | 25.5 | > 80 | > 80 | –
47 | OB(O)c1cccc(Cn2cc(-c3cccnc3)nn2)c1 | 54 | 480 | 25.9 | > 80 | > 80 | –
48 | OB(O)c1cc(-n2cc(-c3ccsc3)nn2)ccc1F | 35 | 800 | 39.8 | – | – | MIC (Escherichia coli [10]): ≤ 0.06 µg/mL; MIC (Escherichia coli [4]): 0.12 µg/mL (≈ 0.415 µM); MIC (Escherichia coli [5]): ≤ 0.06 µg/mL; MIC (Escherichia coli [6]): > 64 µg/mL; MIC (Escherichia coli [7]): 1 µg/mL (≈ 3.46 µM); pKa at 100 µM (physchem): 7.61
49 | OB(O)c1cc(Cn2cc(-c3ccsc3)nn2)ccc1F | 53 | 240 | 29.9 | – | – | MIC (Escherichia coli [10]): ≤ 0.06 µg/mL; MIC (Escherichia coli [4]): ≤ 0.06 µg/mL; MIC (Escherichia coli [5]): ≤ 0.06 µg/mL; MIC (Escherichia coli [6]): > 64 µg/mL; MIC (Escherichia coli [7]): ≤ 0.06 µg/mL; pKa at 100 µM (physchem): 10
50 | OB(O)c1ccc(Cn2cc(-c3ccccn3)nn2)cc1 | 47 | – | 27.4 | > 80 | > 80 | –
51 | [N-]=[N+]=NCc1cccc(B(O)O)c1 | 30 | 830 | 30 | > 80 | > 80 | MIC (Escherichia coli [4]): ≤ 0.06 µg/mL; MIC (Escherichia coli [6]): > 64 µg/mL; MIC (Escherichia coli [7]): 0.12 µg/mL (≈ 0.678 µM)

— ChEMBL document CHEMBL5113474, “Triazole-substituted phenylboronic acids as tunable lead inhibitors of KPC-2 antibiotic resistance” (Eur J Med Chem, 2022)
